Assay results published in ChEMBL document CHEMBL4811274, “Epo-C12 inhibits peroxiredoxin 1 peroxidase activity” (Bioorg Med Chem, 2021).
Active and inactive are the calls of the source. No cut-off for these calls is given here.

What was measured:
[1] = tested on: BALL-1; assay: Induction of apoptosis in human BALL-1 cells at 5 uM pretreated with GSH for 1.5 hrs followed by compound addition and measured after 24 hrs by annexin-V-FITC and PI staining based flow cytometry analysis; type: functional, cell-based
Summary of the method: (§1)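 BALL-1 cells (2×10⁵) pretreated 1.5 h at 37 °C with DMSO, 250 μM DTT, 1.5 mM GSH or 250 μM NAC, then ±5 μM compound for 24 h. Stained with annexin V-FITC (HEPES–NaOH/NaCl/CaCl2 buffer pH 7.4, 10 min), then 2 μg/mL PI; flow cytometry. Late apoptotic (annexin V+/PI+) percentage; octuplicate, mean ± SD, Tukey HSD.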

[2] = tested on: BALL-1; assay: Induction of ROS production in human BALL-1 cells incubated for 30 mins by DCFH-DA staining based flow cytometry analysis; type: functional, cell-based; conditions: dose 1-10 µM
Summary of the method: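 Cells (2×10⁵) loaded with 10 μM DCFH-DA for 10 min, then exposed to 1, 5 or 10 μM compound, DMSO vehicle, or 50 μM H2O2 for 30 min. Pellets resuspended in PBS; DCF fluorescence by flow cytometry (ex 488/em 530 nm). Fluorescence normalized to control; mean of two independent measurements, error as range.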

[3] = tested on: BALL-1; assay: Induction of apoptosis in human BALL-1 cells at 5 uM pretreated with DTT for 1.5 hrs followed by compound addition and measured after 24 hrs by annexin-V-FITC and PI staining based flow cytometry analysis; type: functional, cell-based; summary of the method: as §1
[4] = tested on: BALL-1; assay: Induction of apoptosis in human BALL-1 cells at 5 uM pretreated with NAC for 1.5 hrs followed by compound addition and measured after 24 hrs by annexin-V-FITC and PI staining based flow cytometry analysis; type: functional, cell-based; summary of the method: as §1
[5] = tested on: BALL-1; assay: Cytotoxicity against human BALL-1 cells assessed as reduction in cell viability incubated for 24 hrs by WST-8 assay; type: functional, cell-based; conditions: BALL-1, 24 h
Summary of the method: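 BALL-1 cells (RPMI 1640, 10% FBS, 37 °C, 5% CO2) seeded at 10,000 cells/well, exposed to a concentration range for 24 h, 0.1% DMSO. WST-8 reagent added, 2 h at 37 °C, absorbance 450 nm. Growth inhibition taken as sample/control absorbance ratio; IC50 reported as mean ± SD.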

[6] = target: Peroxiredoxin-1 (Homo sapiens) (UniProt Q06830); assay: Retention of chaperone activity of oxidized Prx1 (unknown origin) assessed as decrease in heat-induced citrate synthase aggregation at 25 uM incubated for 20 mins by light scattering assay
Peroxiredoxin-1 (Homo sapiens), sequence (Q06830 whole entry, looked up): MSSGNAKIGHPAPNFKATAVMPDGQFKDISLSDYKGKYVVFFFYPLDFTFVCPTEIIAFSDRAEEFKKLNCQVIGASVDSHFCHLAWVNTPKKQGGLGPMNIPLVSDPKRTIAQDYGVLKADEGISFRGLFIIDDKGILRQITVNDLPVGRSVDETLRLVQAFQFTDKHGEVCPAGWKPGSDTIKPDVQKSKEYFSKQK

[7] = target: Peroxiredoxin-1 (Homo sapiens) (UniProt Q06830); assay: Inhibition of recombinant Prx1 (unknown origin) assessed as reduction in peroxidase activity at 50 uM incubated for 30 mins followed by H2O2 addition and measured after 20 mins by PEROXsay assay kit method relative to control; values are per cent of control; conditions: time 50.0 min
[8] = target: Peroxiredoxin-1 (Homo sapiens) (UniProt Q06830); assay: Binding affinity to recombinant wild type Prx1 (unknown origin) expressed in human HEK293T cells at 1 uM incubated for 20 hrs by Western blot analysis

Row | Structure (SMILES) | Activity [1] | Activity [2] | Activity [3] | Activity [4] | IC50 [5] [nM] | Activity [6] | residual activity [7] [%] | Activity [8]
1 | CCCCCCCCCCCC(=O)[C@]12O[C@H]1C(C)(O)NC2=O (stereo partly specified) | inactive | Dose-Dependent Effect | inactive | inactive | 4410 | Active | 56 | –
2 | [O-][n+]1c(CBr)c(CBr)[n+]([O-])c2ccccc21 | – | – | – | – | 1050 | Active | 33 | –
3 | CC1(O)NC(=O)[C@@]2(C(=O)CCCCCCCCCCCNC(=O)CCCC[C@@H]3SC[C@@H]4NC(=O)N[C@@H]43)O[C@@H]12 (stereo partly specified) | – | – | – | – | – | – | – | Active
